Laboratory results reported in ChEMBL document CHEMBL4138139, “Discovery of VU6005649, a CNS Penetrant mGlu7/8 Receptor PAM Derived from a Series of Pyrazolo[1,5-a]pyrimidines” (ACS Med Chem Lett, 2017).
pEC50, pIC50, pKi: −log10 of the molar value. Calls of active or inactive are those of the source. No cut-off for these calls is given here.

Assays:
[1] = molecular target: Beta-1 adrenergic receptor (Homo sapiens) (UniProt P08588); test: Displacement of [125I] cyanopindolol from full length human recombinant beta1 receptor expressed in CHOK1 cell membranes at 10 uM after 120 mins by scintillation counting method relative to control
Beta-1 adrenergic receptor (Homo sapiens), sequence (P08588 whole entry, looked up): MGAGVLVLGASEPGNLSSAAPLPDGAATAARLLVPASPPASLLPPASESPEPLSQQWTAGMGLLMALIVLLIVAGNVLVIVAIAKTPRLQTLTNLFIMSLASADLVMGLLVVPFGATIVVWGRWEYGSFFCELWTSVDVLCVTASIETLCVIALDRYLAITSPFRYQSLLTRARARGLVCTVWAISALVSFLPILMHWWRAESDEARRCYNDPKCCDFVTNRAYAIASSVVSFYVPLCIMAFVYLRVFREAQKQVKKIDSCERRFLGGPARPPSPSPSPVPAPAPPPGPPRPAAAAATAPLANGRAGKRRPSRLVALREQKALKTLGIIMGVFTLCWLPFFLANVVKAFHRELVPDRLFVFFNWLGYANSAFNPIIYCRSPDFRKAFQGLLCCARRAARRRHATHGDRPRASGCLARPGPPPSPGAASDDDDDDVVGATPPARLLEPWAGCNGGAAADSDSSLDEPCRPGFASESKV
Procedure, shortened: (§1)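 Single-concentration screen at 10 μM in an outsourced profiling panel of 68 GPCRs, ion channels and transporters. Activity read out as percent inhibition of specific radioligand binding.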

[2] = molecular target: Substance-P receptor (Homo sapiens, UniProt P25103); test: Displacement of [3H] substance P from recombinant human NK1 receptor expressed in CHO cells after 90 mins by scintillation counting method; format: cell-based
Substance-P receptor, sequence (P25103 whole entry): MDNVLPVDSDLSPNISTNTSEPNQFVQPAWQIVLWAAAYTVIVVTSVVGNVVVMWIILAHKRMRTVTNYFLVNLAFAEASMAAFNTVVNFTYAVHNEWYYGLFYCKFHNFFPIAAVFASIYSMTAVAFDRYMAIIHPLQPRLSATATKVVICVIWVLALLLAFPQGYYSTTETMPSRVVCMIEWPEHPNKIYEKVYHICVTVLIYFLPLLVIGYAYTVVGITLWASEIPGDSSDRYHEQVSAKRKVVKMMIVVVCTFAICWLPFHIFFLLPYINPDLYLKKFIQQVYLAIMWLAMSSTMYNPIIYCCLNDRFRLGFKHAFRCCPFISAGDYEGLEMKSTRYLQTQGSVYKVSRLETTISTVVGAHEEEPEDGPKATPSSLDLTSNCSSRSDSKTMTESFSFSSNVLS

[3] = test system: Mus musculus; test: Antipsychotic activity in wild-type contextual fear conditioning C57/B6 mouse model assessed as pro-cognitive effects on associative learning by measuring freezing at 50 mg/kg, ip treated 15 mins prior to training measured during 3 mins testing period (reference value: 65.5 +/- […])
[4] = molecular target: T1, Metabotropic glutamate receptor 2 (Rattus norvegicus, UniProt P31421); test: Negative allosteric modulation of rat mGlu2 receptor expressed in HEK cells assessed as decrease in glutamate-induced thallium flux incubated for 142 secs followed by glutamate addition measured after 120 secs by Fluo4-AM dye based fluorescence assay; format: functional, cell-based
T1 sequence (P31421 whole entry): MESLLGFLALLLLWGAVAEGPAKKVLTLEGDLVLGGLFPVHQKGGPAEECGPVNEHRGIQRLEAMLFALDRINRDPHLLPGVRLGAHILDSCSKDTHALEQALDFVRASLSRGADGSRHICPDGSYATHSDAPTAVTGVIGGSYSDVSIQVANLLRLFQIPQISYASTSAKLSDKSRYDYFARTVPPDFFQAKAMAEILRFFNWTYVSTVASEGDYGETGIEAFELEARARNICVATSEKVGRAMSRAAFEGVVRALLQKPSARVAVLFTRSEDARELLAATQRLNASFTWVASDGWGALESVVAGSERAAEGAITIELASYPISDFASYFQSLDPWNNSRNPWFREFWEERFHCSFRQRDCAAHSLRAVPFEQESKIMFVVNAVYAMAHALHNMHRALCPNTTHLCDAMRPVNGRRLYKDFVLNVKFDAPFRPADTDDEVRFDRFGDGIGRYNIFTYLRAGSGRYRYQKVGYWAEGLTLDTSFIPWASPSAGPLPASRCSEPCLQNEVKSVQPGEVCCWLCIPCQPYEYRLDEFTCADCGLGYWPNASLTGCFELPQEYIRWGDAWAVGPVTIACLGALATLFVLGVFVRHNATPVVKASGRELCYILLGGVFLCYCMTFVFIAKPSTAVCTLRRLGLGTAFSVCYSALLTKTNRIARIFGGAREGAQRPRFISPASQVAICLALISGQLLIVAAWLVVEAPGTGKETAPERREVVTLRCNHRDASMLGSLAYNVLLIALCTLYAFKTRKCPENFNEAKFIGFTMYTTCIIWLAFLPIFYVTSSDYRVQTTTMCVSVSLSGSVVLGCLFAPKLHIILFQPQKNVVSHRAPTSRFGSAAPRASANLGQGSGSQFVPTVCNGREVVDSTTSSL

[5] = molecular target: Histamine H2 receptor (Homo sapiens) (UniProt P25021); test: Displacement of [125I] aminopotentidine from recombinant human H2 receptor expressed in CHOK1 cell membranes at 10 uM after 120 mins by scintillation counting method relative to control; procedure, shortened: as §1
Histamine H2 receptor (Homo sapiens), sequence (P25021 whole entry): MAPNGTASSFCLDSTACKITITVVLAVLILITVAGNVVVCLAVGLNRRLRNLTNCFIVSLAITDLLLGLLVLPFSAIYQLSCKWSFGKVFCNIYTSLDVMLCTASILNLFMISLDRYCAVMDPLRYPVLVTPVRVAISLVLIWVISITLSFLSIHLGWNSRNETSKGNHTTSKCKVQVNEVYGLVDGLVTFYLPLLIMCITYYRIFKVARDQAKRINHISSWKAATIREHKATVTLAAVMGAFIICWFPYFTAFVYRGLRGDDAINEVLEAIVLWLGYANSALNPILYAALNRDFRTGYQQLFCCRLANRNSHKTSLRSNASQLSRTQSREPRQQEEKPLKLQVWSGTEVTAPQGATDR

[6] = Brain to plasma partition coefficient, Kp of the compound in C57BL/6 mouse at 10 mg/kg, ip measured after 60 mins by LC-MS/MS analysis; format: ADME, organism-based; settings: brain and plasma
Procedure, shortened: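 Mice given 10 mg/kg IP; time course out to 6 h with nonserial sampling of plasma and brain at each time point; Kp from brain/plasma levels.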

[7] = molecular target: Metabotropic glutamate receptor 1 (Rattus norvegicus, UniProt P23385); test: Positive allosteric modulation of rat mGlu1 receptor expressed in HEK cells assessed as increase in glutamate-induced calcium flux incubated for 142 secs followed by glutamate addition measured after 120 secs by Fluo4-AM dye based fluorescence assay; format: functional, cell-based
[8] = molecular target: Delta-type opioid receptor (Homo sapiens) (UniProt P41143); test: Displacement of [3H] naltrindole from recombinant human delta opioid receptor expressed in HEK293 cell membranes at 10 uM after 60 mins by scintillation counting method relative to control; procedure, shortened: as §1
[9] = molecular target: Muscarinic acetylcholine receptor M3 (Homo sapiens) (UniProt P20309); test: Displacement of [3H] N-methylscopolamine from recombinant human M3 receptor expressed in CHOK1 cell membranes at 10 uM after 120 mins by scintillation counting method relative to control; procedure, shortened: as §1
Muscarinic acetylcholine receptor M3 (Homo sapiens), sequence (P20309 whole entry, looked up): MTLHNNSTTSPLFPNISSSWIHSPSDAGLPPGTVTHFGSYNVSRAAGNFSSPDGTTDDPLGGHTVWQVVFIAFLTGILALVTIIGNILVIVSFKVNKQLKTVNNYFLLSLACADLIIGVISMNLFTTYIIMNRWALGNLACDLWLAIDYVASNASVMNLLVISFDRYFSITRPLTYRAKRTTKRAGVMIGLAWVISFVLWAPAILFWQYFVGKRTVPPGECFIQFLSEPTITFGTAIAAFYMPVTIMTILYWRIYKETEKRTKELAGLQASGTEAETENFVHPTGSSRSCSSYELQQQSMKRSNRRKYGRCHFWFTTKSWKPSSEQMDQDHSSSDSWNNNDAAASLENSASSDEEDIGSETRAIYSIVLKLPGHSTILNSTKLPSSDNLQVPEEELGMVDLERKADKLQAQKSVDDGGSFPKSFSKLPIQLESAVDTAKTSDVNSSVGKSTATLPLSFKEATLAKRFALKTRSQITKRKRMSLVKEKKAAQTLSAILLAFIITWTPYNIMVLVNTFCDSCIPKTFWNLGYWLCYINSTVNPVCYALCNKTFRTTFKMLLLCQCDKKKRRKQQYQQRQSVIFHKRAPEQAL

[10] = molecular target: Glutamate NMDA receptor (Rattus norvegicus) (UniProt P35439+Q00959+Q00960+Q00961+Q62645+Q8VHN2+Q9R1M7); test: Displacement of [3H] CGP-39653 from NMDA in Wistar rat cerebral cortical membranes at 10 uM measured after 20 mins by scintillation counting method relative to control; procedure, shortened: as §1
[11] = molecular target: Cysteinyl leukotriene receptor 1 (Homo sapiens) (UniProt Q9Y271); test: Displacement of [3H] LTD4 from recombinant human CysLT1 receptor expressed in CHOK1 cell membranes at 10 uM after 30 mins by scintillation counting method relative to control; procedure, shortened: as §1
Cysteinyl leukotriene receptor 1 (Homo sapiens), sequence (Q9Y271 whole entry): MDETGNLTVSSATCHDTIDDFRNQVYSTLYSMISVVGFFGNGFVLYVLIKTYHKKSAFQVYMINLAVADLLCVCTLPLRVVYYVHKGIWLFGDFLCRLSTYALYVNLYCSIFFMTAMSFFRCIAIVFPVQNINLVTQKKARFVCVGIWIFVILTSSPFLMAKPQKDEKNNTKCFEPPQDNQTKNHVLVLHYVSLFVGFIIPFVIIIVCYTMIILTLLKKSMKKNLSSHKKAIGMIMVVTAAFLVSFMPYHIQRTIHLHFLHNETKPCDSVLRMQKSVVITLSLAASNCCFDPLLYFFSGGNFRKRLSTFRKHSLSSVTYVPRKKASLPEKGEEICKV

[12] = molecular target: Alpha-1D adrenergic receptor (Homo sapiens) (UniProt P25100); test: Displacement of [3H] prazosin from recombinant human alpha1d receptor expressed in HEK293 cell membranes at 10 uM measured after 60 mins by scintillation counting method relative to control; procedure, shortened: as §1
Alpha-1D adrenergic receptor (Homo sapiens), sequence (P25100 whole entry): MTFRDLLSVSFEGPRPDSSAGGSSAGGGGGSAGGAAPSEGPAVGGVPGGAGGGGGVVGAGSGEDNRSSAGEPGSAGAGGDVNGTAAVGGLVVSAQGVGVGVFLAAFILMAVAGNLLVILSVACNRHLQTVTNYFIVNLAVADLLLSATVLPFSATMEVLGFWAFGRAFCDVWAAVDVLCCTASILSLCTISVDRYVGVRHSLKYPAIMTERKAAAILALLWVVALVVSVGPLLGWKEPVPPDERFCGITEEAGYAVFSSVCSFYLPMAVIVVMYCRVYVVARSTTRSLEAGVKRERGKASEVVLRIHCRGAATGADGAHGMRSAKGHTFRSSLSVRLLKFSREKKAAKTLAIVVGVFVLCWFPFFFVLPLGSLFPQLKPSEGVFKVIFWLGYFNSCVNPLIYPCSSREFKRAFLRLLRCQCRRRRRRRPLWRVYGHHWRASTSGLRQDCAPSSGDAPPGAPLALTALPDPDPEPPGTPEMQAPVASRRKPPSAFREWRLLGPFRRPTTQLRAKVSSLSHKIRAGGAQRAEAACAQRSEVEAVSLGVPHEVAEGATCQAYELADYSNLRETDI

[13] = species: Rattus norvegicus; test: Displacement of [35S] ATP-alphaS from Wistar rat brain P2Y receptor at 10 uM measured after 60 mins by scintillation counting method relative to control; procedure, shortened: as §1
[14] = molecular target: T1, Metabotropic glutamate receptor 2; test: Positive allosteric modulation of rat mGlu2 receptor expressed in HEK cells assessed as increase in glutamate-induced calcium flux incubated for 142 secs followed by glutamate addition measured after 120 secs by Fluo4-AM dye based fluorescence assay; format: functional, cell-based
[15] = molecular target: Neuropeptide Y receptor type 1 (Homo sapiens) (UniProt P25929); test: Displacement of [125I] Peptide YY from Y1 receptor in human SK-N-MC cell membrane at 10 uM after 60 mins by scintillation counting method relative to control; format: cell membranes; procedure, shortened: as §1
[16] = molecular target: Glucocorticoid receptor (Homo sapiens) (UniProt P04150); test: Displacement of [3H] dexamethasone from full length human recombinant glucocorticoid receptor expressed in insect cells at 10 uM after 24 hrs by scintillation counting method relative to control; procedure, shortened: as §1
[17] = species: Homo sapiens; test: Displacement of [125I] epibatidine from human nAChR expressed in IMR32 cell membranes at 10 uM after 60 mins by scintillation counting method relative to control; procedure, shortened: as §1
[18] = molecular target: Adenosine receptor A1 (Homo sapiens) (UniProt P30542); test: Displacement of [3H] DPCPX from full length human recombinant A1 receptor expressed in CHOK1 cell membranes at 10 uM after 90 mins by scintillation counting method relative to control; procedure, shortened: as §1
[19] = Brain to plasma partition coefficient, Kp of the compound in Sprague-Dawley rat at 0.2 to […], iv administered as cassette dose measured at […] post dose by LC-MS/MS analysis; format: ADME, organism-based; settings: brain and plasma
[20] = molecular target: Histamine H3 receptor (Homo sapiens) (UniProt Q9Y5N1); test: Displacement of [3H] N-alpha-methylhistamine from recombinant human H3 receptor expressed in CHOK1 cell membranes at 10 uM after 120 mins by scintillation counting method relative to control; procedure, shortened: as §1
[21] = molecular target: Acetylcholine receptor subunit alpha (Homo sapiens) (UniProt P02708); test: Displacement of [125I] alpha-Bungarotoxin from alpha1 nAChR in human rhabdomyosarcoma cell membranes at 10 uM after 120 mins by scintillation counting method relative to control; procedure, shortened: as §1
[22] = molecular target: Metabotropic glutamate receptor 3 (Rattus norvegicus, UniProt P31422); test: Positive allosteric modulation of rat mGlu3 receptor expressed in HEK cells assessed as increase in glutamate-induced calcium flux incubated for 142 secs followed by glutamate addition measured after 120 secs by Fluo4-AM dye based fluorescence assay; format: functional, cell-based
[23] = molecular target: Sodium-dependent noradrenaline transporter (Homo sapiens) (UniProt P23975); test: Displacement of [125I] RTI-55 from full length human recombinant NET expressed in MDCK cell membranes at 10 uM after 180 mins by scintillation counting method relative to control; procedure, shortened: as §1
[24] = test system: Rattus norvegicus; test: Antipsychotic activity in rat assessed as inhibition of amphetamine-induced hyperlocomotion at 30 mg/kg, ip; format: functional, organism-based
Procedure, shortened: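 Rats given 30 mg/kg IP in 10% Tween 80/H2O, challenged with amphetamine 0.75 mg/kg s.c.; locomotor activity measured.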

[25] = molecular target: hERG (KCNH2) (Homo sapiens, UniProt Q12809); test: Displacement of [3H] astemizole from full length human recombinant ERG receptor expressed in HEK293 cell membranes at 10 uM after 60 mins by scintillation counting method relative to control; settings: HEK293 cell membranes that express recombinant human ERG, probe [3H] astemizole
hERG (KCNH2), sequence (Q12809 whole entry): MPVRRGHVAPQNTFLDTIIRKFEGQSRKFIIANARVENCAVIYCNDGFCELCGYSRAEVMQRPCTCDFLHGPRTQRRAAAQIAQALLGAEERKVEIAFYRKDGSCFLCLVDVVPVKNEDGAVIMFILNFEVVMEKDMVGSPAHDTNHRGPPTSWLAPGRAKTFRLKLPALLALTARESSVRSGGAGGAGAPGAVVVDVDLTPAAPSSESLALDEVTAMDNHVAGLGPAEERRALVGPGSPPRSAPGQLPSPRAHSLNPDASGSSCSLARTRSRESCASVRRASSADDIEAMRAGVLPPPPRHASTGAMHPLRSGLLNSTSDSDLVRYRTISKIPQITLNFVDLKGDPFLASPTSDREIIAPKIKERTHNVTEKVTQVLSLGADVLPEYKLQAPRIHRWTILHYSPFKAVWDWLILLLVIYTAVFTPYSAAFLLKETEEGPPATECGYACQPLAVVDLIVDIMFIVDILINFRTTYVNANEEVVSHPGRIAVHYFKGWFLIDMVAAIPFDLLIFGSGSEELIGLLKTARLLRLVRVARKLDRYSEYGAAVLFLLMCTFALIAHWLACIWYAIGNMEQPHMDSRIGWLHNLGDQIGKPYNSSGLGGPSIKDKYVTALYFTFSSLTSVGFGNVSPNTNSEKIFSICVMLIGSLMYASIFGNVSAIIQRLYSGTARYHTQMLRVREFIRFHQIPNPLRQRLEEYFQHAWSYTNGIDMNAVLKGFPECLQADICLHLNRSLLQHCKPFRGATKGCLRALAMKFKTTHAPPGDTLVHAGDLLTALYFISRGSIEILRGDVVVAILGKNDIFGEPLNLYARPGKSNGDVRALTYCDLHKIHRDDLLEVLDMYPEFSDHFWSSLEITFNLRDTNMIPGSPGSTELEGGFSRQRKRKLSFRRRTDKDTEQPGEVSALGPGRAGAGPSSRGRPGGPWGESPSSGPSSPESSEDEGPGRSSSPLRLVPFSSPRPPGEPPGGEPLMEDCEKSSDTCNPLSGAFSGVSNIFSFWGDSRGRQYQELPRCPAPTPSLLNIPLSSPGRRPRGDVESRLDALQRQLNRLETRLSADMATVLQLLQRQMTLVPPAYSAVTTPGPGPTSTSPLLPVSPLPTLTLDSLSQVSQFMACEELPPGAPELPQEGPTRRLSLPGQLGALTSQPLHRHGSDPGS

[26] = molecular target: Platelet-activating factor receptor (Homo sapiens) (UniProt P25105); test: Displacement of [3H] PAF from human platelet activating factor receptor at 10 uM after 180 mins by scintillation counting method relative to control; procedure, shortened: as §1

COc1ccc(-c2c(C)nn3c(C(F)(F)F)cc(C)nc23)c(F)c1F
inhibition [1]: < 50% | pIC50 [2]: 5.47 | pKi [2]: 6.19 | Activity [3]: 76.8% | pIC50 [4]: < 5.00 | inhibition [5]: < 50% | Kp at 1 h [6]: 2.1 | pEC50 [7]: < 5.00 | inhibition [8]: < 50% | inhibition [9]: < 50% | inhibition [10]: < 50% | inhibition [11]: < 50% | inhibition [12]: < 50% | inhibition [13]: < 50% | pEC50 [14]: < 5.00 | inhibition [15]: < 50% | inhibition [16]: < 50% | inhibition [17]: < 50% | inhibition [18]: < 50% | Kp at […] [19]: 4.3 | inhibition [20]: < 50% | inhibition [21]: < 50% | pEC50 [22]: < 5.00 | inhibition [23]: < 50% | inhibition [24]: inactive | inhibition at 1 h, 10 µM [25]: < 50% | inhibition [26]: < 50%
